Assay results published in ChEMBL document CHEMBL5236552, “Discovery of Soticlestat, a Potent and Selective Inhibitor for Cholesterol 24-Hydroxylase (CH24H)” (J Med Chem, 2021).

Columns and labels:
[1] = Metabolic stability in human liver microsome assessed as clearance at 1 uM incubated for 15 to 30 mins in presence of NADPH by LC-MS/MS analysis; format: ADME; settings: liver microsomes, time 15-30 min, read-out: CLH
Method in brief: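 Human liver microsomes (0.2 mg protein/mL) were mixed with compound (1 µM) in phosphate buffer (pH 7.4) and started with an NADPH-generating system. Incubated at 37 °C for 15 and 30 min, with zero-time samples as controls, then stopped with acetonitrile. Remaining compound in the supernatant was measured by LC/MS/MS.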

[2] = molecular target: CYP3A4 (Homo sapiens, UniProt P08684); assay: Inhibition of CYP3A4 (unknown origin) at 10 uM using testosterone as substrate incubated for 60 mins by LC-MS/MS analysis relative to control; format: ADME; settings: probe testosterone
Chain of CYP3A4 (P08684 whole entry): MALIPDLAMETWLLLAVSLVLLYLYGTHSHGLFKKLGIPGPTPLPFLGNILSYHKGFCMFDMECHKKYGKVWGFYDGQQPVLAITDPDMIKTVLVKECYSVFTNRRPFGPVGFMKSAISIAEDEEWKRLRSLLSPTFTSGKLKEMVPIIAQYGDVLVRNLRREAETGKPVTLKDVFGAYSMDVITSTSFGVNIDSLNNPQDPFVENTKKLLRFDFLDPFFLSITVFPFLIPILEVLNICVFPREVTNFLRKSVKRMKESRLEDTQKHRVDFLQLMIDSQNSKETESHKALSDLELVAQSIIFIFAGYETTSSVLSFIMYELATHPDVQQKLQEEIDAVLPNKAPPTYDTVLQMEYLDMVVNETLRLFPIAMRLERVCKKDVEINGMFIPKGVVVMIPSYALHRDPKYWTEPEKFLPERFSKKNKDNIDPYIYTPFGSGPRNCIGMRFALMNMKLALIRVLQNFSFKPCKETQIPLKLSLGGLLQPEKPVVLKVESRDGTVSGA
Method in brief: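 CYP3A4-expressing microsomes in 50 mmol/L phosphate buffer (pH 7.4) with an NADPH-generating system (MgCl2, β-NADP+, glucose-6-phosphate, G6P dehydrogenase). Testosterone was the substrate and test compound was 10 µmol/L, with final solvent at 0.5%. Incubated 60 min, stopped with acetonitrile, and 6β-hydroxytestosterone read by LC/MS/MS. Run in triplicate; reported as % activity remaining versus an inhibitor-free control.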

[3] = molecular target: Cholesterol 24-hydroxylase (Homo sapiens, UniProt Q9Y6A2); assay: Inhibition of full length N-terminal his6-tagged human CH24H (28 to 494 residues) expressed in Escherichia coli DH5alpha using [14C] cholesterol as substrate preincubated for 15 mins followed by substrate addition and measured after 5 min in presence of beta-NADPH
Chain of Cholesterol 24-hydroxylase (Q9Y6A2 whole entry, the tested form may be a part): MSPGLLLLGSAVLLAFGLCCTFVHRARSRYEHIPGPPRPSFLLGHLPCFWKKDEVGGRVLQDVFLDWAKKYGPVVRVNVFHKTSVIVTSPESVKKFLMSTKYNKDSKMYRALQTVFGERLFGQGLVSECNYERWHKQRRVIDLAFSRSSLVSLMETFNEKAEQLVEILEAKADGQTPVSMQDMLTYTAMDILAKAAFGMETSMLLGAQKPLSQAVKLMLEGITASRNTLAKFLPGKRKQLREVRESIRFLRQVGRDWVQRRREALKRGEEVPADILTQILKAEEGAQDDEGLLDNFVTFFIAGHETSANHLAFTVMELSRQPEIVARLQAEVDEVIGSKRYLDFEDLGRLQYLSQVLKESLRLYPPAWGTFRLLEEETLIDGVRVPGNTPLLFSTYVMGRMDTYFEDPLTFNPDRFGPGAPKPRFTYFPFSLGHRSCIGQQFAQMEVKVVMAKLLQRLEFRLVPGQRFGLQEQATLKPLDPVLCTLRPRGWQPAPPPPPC

[4] = Inhibition of cortisol synthesis in human NCI-H295R cells at 10 uM by Enzyme immunoassay relative to control; format: functional
Method in brief: (§1)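 H295R adrenocortical cells grown in DMEM/F12 with 2.5% Nu-serum and 1% ITS-plus, seeded at 5×10^4 per well for three nights, then primed two nights with 20 µM forskolin. Cells washed, then exposed overnight to compound in DMEM/F12 with 1% ITS-plus and 20 µM forskolin. Cortisol, testosterone, aldosterone and corticosterone in the supernatant measured by competitive EIA against a calibration curve; triplicate, mean ± SEM.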

[5] = molecular target: T1, Cytochrome P450 1A2 (Homo sapiens, UniProt P05177); assay: Inhibition of CYP1A2 (unknown origin) using phenacetin as substrate incubated for 10 to 20 mins in presence of NADPH-generating system by LC-MS/MS analysis; format: ADME
T1 sequence (P05177 whole entry): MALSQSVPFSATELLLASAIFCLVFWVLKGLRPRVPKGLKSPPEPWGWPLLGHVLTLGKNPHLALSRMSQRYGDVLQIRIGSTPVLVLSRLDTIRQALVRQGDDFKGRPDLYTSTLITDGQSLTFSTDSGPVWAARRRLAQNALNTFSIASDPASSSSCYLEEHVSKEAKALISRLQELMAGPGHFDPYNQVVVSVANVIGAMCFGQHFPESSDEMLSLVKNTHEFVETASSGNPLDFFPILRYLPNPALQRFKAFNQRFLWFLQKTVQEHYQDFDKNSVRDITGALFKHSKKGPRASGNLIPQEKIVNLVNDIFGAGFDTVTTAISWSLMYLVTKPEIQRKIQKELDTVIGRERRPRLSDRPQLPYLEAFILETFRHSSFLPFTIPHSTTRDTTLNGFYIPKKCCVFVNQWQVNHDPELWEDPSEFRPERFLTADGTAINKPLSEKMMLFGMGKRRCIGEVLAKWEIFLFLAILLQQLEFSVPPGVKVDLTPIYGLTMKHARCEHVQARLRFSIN
Method in brief: (§2)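 Recombinant CYP-expressing microsomes (CYP1A2, 2C8, 2C9, 2C19, 2D6, 3A4) in 50 mM phosphate buffer pH 7.4 with NADPH-generating system. Substrates: phenacetin, amodiaquine, tolbutamide, (S)-mephenytoin, bufuralol, testosterone, respectively. Test compounds at 1–100 µM final, 0.5% final solvent. Incubated 10–20 min at 37 °C in duplicate, stopped with acetonitrile. Metabolite peaks read by LC/MS/MS; activity given as % remaining versus no-inhibitor control.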

[6] = system: Mus musculus; assay: In vivo inhibition of […] CH24H in po dosed C57BL/6N mouse brain assessed as reduction in 24HC level measured upto 24 hrs; format: functional, organism-based; settings: dose 1-10 mg/kg
Method in brief: (§3)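 Female C57BL/6N mice, 7–8 weeks, 3 per group; single oral gavage in 0.5% aqueous methylcellulose (10 mL/kg) at 1, 3 or 10 mg/kg. Brains collected up to 24 h after dosing and homogenized in about 4-fold saline. 24HC extracted with acetonitrile/methanol/formic acid, quantified by UPLC on a C18 column at 40 °C, and expressed as % of control; mean + SD.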

[7] = Inhibition of testosterone synthesis in human NCI-H295R cells at 10 uM by Enzyme immunoassay relative to control; format: functional; method in brief: as §1
[8] = Drug concentration in po dosed C57BL/6N mouse brain measured upto 24 hrs by LC-MS analysis; format: ADME, organism-based; settings: in vivo, dose 1-10 mg/kg
Method in brief: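 Female C57BL/6N mice, 7–8 weeks, 3 per group; single oral gavage at 1, 3 and 10 mg/kg in 0.5% aqueous methylcellulose (10 mL/kg). Brains taken at 0.5–24 h (from 0.25 h at 10 mg/kg) and homogenized in about 4-fold saline. Homogenate mixed with acetonitrile plus internal standard, centrifuged, and quantified by LC-MS/MS in MRM mode (m/z 374.20→183.10).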

[9] = Inhibition of aldosterone synthesis in human NCI-H295R cells at 10 uM by Enzyme immunoassay relative to control; format: functional; method in brief: as §1
[10] = molecular target: Cytochrome P450 2D6 (Homo sapiens, UniProt P10635); assay: Inhibition of CYP2D6 (unknown origin) using bufuralol as substrate incubated for 10 to 20 mins in presence of NADPH-generating system by LC-MS/MS analysis
Chain of Cytochrome P450 2D6 (P10635 whole entry): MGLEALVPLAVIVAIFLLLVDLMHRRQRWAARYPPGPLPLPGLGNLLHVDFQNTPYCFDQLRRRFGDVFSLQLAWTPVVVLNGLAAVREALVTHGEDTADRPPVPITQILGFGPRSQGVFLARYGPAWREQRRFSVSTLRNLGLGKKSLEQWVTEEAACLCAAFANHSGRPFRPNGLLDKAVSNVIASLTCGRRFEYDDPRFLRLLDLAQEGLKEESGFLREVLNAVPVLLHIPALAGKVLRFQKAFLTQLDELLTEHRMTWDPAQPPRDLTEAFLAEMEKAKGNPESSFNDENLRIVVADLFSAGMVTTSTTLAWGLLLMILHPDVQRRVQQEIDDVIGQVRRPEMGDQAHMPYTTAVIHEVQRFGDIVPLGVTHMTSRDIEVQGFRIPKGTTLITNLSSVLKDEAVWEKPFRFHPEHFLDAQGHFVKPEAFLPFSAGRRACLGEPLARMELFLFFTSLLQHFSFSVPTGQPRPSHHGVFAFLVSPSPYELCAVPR

[11] = molecular target: Cytochrome P450 2C9 (Homo sapiens, UniProt P11712); assay: Inhibition of CYP2C9 (unknown origin) using tolbutamide as substrate incubated for 10 to 20 mins in presence of NADPH-generating system by LC-MS/MS analysis; format: ADME; method in brief: as §2
Chain of Cytochrome P450 2C9 (P11712 whole entry): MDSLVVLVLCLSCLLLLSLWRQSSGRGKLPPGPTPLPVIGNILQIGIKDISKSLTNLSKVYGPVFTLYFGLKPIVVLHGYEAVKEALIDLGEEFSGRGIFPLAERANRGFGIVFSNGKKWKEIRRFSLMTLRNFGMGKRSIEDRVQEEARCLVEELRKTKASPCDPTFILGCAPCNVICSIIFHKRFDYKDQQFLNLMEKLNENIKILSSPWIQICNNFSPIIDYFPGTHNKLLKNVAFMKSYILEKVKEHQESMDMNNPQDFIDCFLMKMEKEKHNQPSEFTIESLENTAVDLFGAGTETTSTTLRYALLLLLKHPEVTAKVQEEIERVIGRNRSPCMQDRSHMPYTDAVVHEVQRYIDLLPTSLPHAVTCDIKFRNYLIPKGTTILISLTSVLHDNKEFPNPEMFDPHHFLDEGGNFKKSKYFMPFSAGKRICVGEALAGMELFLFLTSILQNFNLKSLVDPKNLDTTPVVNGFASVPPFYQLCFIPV

[12] = Inhibition of corticosterone synthesis in human NCI-H295R cells at 10 uM by Enzyme immunoassay relative to control; format: functional; method in brief: as §1
[13] = system: Mus musculus; assay: In vivo inhibition of […] CH24H in C57BL/6N mouse brain assessed as reduction in 24HC level at 3 mg/kg, po measured after 24 hrs relative to control; format: functional; method in brief: as §3
[14] = system: Mus musculus; assay: In vivo inhibition of […] CH24H in C57BL/6N mouse brain assessed as reduction in 24HC level at 10 mg/kg, po measured after 24 hrs relative to control; format: functional; method in brief: as §3
[15] = molecular target: Cytochrome P450 2C19 (Homo sapiens, UniProt P33261); assay: Inhibition of CYP2C19 (unknown origin) using (S)-mephenytoin as substrate incubated for 10 to 20 mins in presence of NADPH-generating system by LC-MS/MS analysis
Chain of Cytochrome P450 2C19 (P33261 whole entry): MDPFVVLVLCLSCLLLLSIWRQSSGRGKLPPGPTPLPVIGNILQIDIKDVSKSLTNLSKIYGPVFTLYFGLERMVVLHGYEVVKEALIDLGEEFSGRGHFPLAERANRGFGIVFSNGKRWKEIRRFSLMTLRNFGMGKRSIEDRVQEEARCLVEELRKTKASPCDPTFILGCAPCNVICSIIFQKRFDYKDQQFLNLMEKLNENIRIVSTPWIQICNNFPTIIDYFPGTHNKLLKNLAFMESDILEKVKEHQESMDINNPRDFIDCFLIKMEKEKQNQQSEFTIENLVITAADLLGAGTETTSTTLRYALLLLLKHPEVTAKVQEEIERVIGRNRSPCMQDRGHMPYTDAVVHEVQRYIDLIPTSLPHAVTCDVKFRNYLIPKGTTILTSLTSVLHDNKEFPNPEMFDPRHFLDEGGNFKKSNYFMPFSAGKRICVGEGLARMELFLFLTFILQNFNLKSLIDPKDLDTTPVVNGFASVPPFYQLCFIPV

[16] = molecular target: T2, Cytochrome P450 2C8 (Homo sapiens, UniProt P10632); assay: Inhibition of CYP2C8 (unknown origin) using amodiaquine as substrate incubated for 10 to 20 mins in presence of NADPH-generating system by LC-MS/MS analysis; format: ADME; method in brief: as §2
T2 sequence (P10632 whole entry): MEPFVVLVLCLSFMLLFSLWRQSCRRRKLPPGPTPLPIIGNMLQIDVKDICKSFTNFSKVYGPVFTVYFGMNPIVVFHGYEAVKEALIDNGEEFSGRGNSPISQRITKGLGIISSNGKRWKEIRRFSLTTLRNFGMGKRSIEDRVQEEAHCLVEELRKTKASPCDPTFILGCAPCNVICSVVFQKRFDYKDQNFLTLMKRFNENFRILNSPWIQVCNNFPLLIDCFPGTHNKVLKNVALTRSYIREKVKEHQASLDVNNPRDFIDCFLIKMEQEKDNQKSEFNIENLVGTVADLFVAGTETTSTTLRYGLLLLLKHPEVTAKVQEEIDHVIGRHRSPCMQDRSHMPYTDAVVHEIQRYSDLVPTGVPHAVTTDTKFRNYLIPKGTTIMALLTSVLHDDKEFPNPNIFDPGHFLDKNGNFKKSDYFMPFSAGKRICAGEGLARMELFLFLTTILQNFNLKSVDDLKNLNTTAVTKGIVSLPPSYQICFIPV

[17] = Inhibition of corticosterone synthesis in human NCI-H295R cells by Enzyme immunoassay; format: functional, cell-based; method in brief: as §1
[18] = Inhibition of cortisol synthesis in human NCI-H295R cells by Enzyme immunoassay; format: functional, cell-based; method in brief: as §1
[19] = Inhibition of aldosterone synthesis in human NCI-H295R cells by Enzyme immunoassay; format: functional, cell-based; method in brief: as §1
[20] = Inhibition of testosterone synthesis in human NCI-H295R cells by Enzyme immunoassay; format: functional, cell-based; method in brief: as §1

SMILES	inhibition at 1 h, 10 µM [2] [%]	IC50 [3] [nM]	other results
O=C(c1ccccc1-c1ccncc1)N1CCC(O)(Cc2ccccn2)CC1	18	21	microsomal CLint at 1 µM [1]: 22 µL/min/mg
Cc1ccc(-c2ccncc2)c(C(=O)N2CCC(Cc3ccccc3)C(O)C2)c1 (racemic)		16	
Cc1ccc(-c2ccncc2)c(C(=O)N2CCC(O)(Cc3ccccc3)CC2)c1	67	2.7	
COC(=O)c1cc(C)ccc1-c1ccncc1		1900	
O=C(c1ccccc1-c1ccncn1)N1CCC(O)(Cc2ccccn2)CC1	8.8	36	microsomal CLint at 1 µM [1]: 9 µL/min/mg
O=C(c1cccnc1-c1ccncc1)N1CCC(O)(Cc2ccccn2)CC1	5.3	100	
CCC1(O)CCN(C(=O)c2cc(C)ccc2-c2ccncc2)CC1		540	
C[C@@H](c1ncncc1F)[C@](O)(Cn1cncn1)c1ccc(F)cc1F [VORICONAZOLE]		> 10000	
COC1(Cc2ccccc2)CCN(C(=O)c2cc(C)ccc2-c2ccncc2)CC1		74	
Cc1ccc(-c2ccncc2)c(C(=O)N2CCC(O)(c3ccccc3)CC2)c1		1200	
O=C(c1ccncc1)N1N=C(c2ccccc2)CC1(O)C(F)(F)F (stereo not given)		350	
O=C(c1cc(Cl)ccc1-c1ccncc1)N1CCC(O)(Cc2ccccc2)CC1	75	2.4	
O=C(c1cccnc1-c1ccncc1)N1CCC(O)(Cc2ccccc2)CC1 [SOTICLESTAT]	28	7.4	inhibition at 10 µM [4]: 0.2%; IC50 [5]: > 100000 nM; inhibition [6]: Dose-Dependent Effect; inhibition at 10 µM [7]: -0.4%; Drug uptake [8]: Dose-Dependent Effect; inhibition at 10 µM [9]: -3.8%; microsomal CLint at 1 µM [1]: 22 µL/min/mg; IC50 [10]: > 100000 nM; IC50 [11]: 19000 nM; inhibition at 10 µM [12]: -6%; inhibition in vivo at 3 mg/kg [13]: 25%; inhibition in vivo at 10 mg/kg [14]: 33%; IC50 [15]: 14000 nM; IC50 [16]: 62000 nM
Cc1ccc(-c2ccncc2)c(C(=O)N2CCC(O)CC2)c1		7700	
O=C(c1ccccc1-c1ccncn1)N1CCC(O)(Cc2ccccc2)CC1	17	4.3	microsomal CLint at 1 µM [1]: 70 µL/min/mg
Cc1ccc(-c2ccncc2)c(C(=O)N2CCN(Cc3ccccc3)C(=O)C2)c1		89	

SMILES	inhibition at 1 h, 10 µM [2] [%]	IC50 [3] [nM]	other results
Cc1cccc(C(=O)N2CCC(O)(Cc3ccccc3)CC2)c1-c1ccncc1	77	130	
Cc1ccc(-c2ccncc2F)c(C(=O)N2CCC(O)(Cc3ccccc3)CC2)c1	77	17	
Cc1ccc(-c2ccnc(C)c2)c(C(=O)N2CCC(O)(Cc3ccccc3)CC2)c1	60	> 10000	
Cc1ccc(-c2ccncc2)c(C(=O)N2CCC(Cc3ccccc3)CC2)c1		110	
Cc1ccc(-c2ccncc2)c(C(=O)N2CCN(Cc3ccccc3)CC2)c1		93	
O=C(c1cc(F)ccc1-c1ccncc1)N1CCC(O)(Cc2ccccc2)CC1	55	6.1	
COc1ccc(-c2ccncc2)c(C(=O)N2CCC(O)(Cc3ccccc3)CC2)c1	67	4.7	
O=C(c1cccnc1-c1ccncn1)N1CCC(O)(Cc2ccccc2)CC1	13	19	microsomal CLint at 1 µM [1]: 17 µL/min/mg
CC(=O)N1CCN(c2ccc(OCC3COC(Cn4ccnc4)(c4ccc(Cl)cc4Cl)O3)cc2)CC1 (stereo not given) [KETOCONAZOLE]			IC50 [17]: 2500 nM; IC50 [18]: 440 nM; IC50 [19]: 1400 nM; IC50 [20]: 340 nM
Cc1ccc(-c2ccncc2C)c(C(=O)N2CCC(O)(Cc3ccccc3)CC2)c1	91	4.9	
Cc1ccc(C(=O)N2CCC(O)(Cc3ccccc3)CC2)c(-c2ccncc2)c1	65	4.4	
Cc1ccccc1C1=NN(C(=O)c2ccncc2)C(C)(C)C1		60	
Cc1cccc(-c2ccncc2)c1C(=O)N1CCC(O)(Cc2ccccc2)CC1	71	7.8	
O=C(c1ccccc1-c1ccncc1)N1CCC(O)(Cc2ccccc2)CC1	45	7.9	microsomal CLint at 1 µM [1]: 120 µL/min/mg
Cc1ccc(-c2ccncc2)c(C(=O)N2CCN(C(=O)c3ccccc3)CC2)c1		> 10000	
